In ChEMBL document CHEMBL1681781, “Structure based design and syntheses of amino-1H-pyrazole amide derivatives as selective Raf kinase inhibitors in melanoma cells” (Bioorg Med Chem, 2011):

How the values were obtained:
[1] = target: T1, Hepatocyte growth factor receptor (Homo sapiens, UniProt P08581); settings: 10 uM
[2] = target: T2, BDNF/NT-3 growth factors receptor (Homo sapiens, UniProt Q16620); assay: inhibition of TRKB at 10 uM
[3] = target: Receptor-type tyrosine-protein kinase FLT3 (Homo sapiens, UniProt P36888); assay: inhibition of FLT3
[4] = target: T3, Proto-oncogene tyrosine-protein kinase ROS (Homo sapiens, UniProt P08922); assay: inhibition of ROS
[5] = target: Tyrosine-protein kinase JAK3 (Homo sapiens) (UniProt P52333); assay: inhibition of JAK3 at 10 uM
[6] = target: Aurora kinase A (Homo sapiens) (UniProt O14965); assay: Inhibition of Aurora A kinase at 10 uM
[7] = target: T4, Glycogen synthase kinase-3 beta (Homo sapiens, UniProt P49841); assay: inhibition of GSK3-beta
[8] = target: T5, Mitogen-activated protein kinase 8 (Homo sapiens, UniProt P45983); assay: inhibition of JNK1a1 at 10 uM
[9] = target: Insulin-like growth factor 1 receptor (Homo sapiens) (UniProt P08069); assay: inhibition of IGF-1R at 10 uM
[10] = target: T6, Fibroblast growth factor receptor 3 (Homo sapiens, UniProt P22607); settings: 10 uM
[11] = target: T7, Vascular endothelial growth factor receptor 2 (Homo sapiens, UniProt P35968); assay: inhibition of KDR at 10 uM
[12] = target: Cyclin-dependent kinase 1/cyclin B (Homo sapiens) (UniProt P06493+P14635+Q8WWL7+O95067); assay: Inhibition of CDK1/cyclin B at 10 uM; assay type: protein-complex assay
[13] = Antiproliferative activity against human A375P cells assessed as growth inhibition after 24 hrs by MTT assay; assay type: functional
How it was run: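 A375P cells kept in DMEM with 10% FBS and 1% penicillin/streptomycin at 37 °C under 5% CO2. Cells lifted with 0.05% trypsin–0.02% EDTA, seeded at 5 × 10^3 cells/well and left 24 h before dosing. Test compounds given as a 3-fold serial dilution over 12 points. Viability read by MTT reduction, absorbance at 590 nm.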

[14] = target: Cyclin-dependent kinase 1/cyclin B (Homo sapiens, UniProt P06493); assay: Inhibition of CDK1/cyclin B; assay type: protein-complex assay
[15] = target: T8, Macrophage-stimulating protein receptor (Homo sapiens, UniProt Q04912); assay: inhibition of RON
[16] = target: Focal adhesion kinase 1 (Homo sapiens) (UniProt Q05397); assay: Inhibition of FAK at 10 uM
[17] = target: T9, Mitogen-activated protein kinase 1 (Homo sapiens, UniProt P28482); assay: Inhibition of ERK2 at 10 uM
[18] = target: T10, Proto-oncogene tyrosine-protein kinase Src (Homo sapiens, UniProt P12931); settings: 10 uM
[19] = target: T11, Mitogen-activated protein kinase 10 (Homo sapiens, UniProt P53779); assay: inhibition of JNK3
[20] = target: T12, Ribosomal protein S6 kinase beta-1 (Homo sapiens, UniProt P23443); assay: inhibition of p70S6K
[21] = tested on: RAC-alpha serine/threonine-protein kinase (Homo sapiens), P31749 [S473D]; assay: Inhibition of AKT1 PH S473D mutant at 10 uM
[22] = target: T4, Glycogen synthase kinase-3 beta; assay: inhibition of GSK3-beta at 10 uM
Aurora kinase A = Aurora kinase A (Homo sapiens, UniProt O14965); assay: Inhibition of Aurora A kinase
[23] = target: T13, Tyrosine-protein kinase SYK (Homo sapiens, UniProt P43405); assay: inhibition of SYK at 10 uM
[24] = target: T14, Dual specificity mitogen-activated protein kinase kinase 1 (Homo sapiens, UniProt Q02750); assay: inhibition of MEK1
[25] = target: T11, Mitogen-activated protein kinase 10; settings: 10 uM
[26] = target: Serine/threonine-protein kinase mTOR (Homo sapiens, UniProt P42345); assay: inhibition of mTOR at 10 uM
[27] = target: Cyclin-dependent kinase 2/cyclin E (Homo sapiens) (UniProt P24864+P24941+O96020); assay: Inhibition of CDK2/cyclin E at 10 uM; assay type: protein-complex assay
[28] = target: ALK tyrosine kinase receptor (Homo sapiens) (UniProt Q9UM73); settings: 10 uM
[29] = target: T8, Macrophage-stimulating protein receptor; assay: inhibition of RON at 10 uM
[30] = target: T15, Serine/threonine-protein kinase PLK1 (Homo sapiens, UniProt P53350); assay: inhibition of PLK1 at 10 uM
[31] = target: T10, Proto-oncogene tyrosine-protein kinase Src; assay: Inhibition of c-Src
[32] = target: T9, Mitogen-activated protein kinase 1; assay: Inhibition of ERK2
HS27 = assay: Antiproliferative activity against human HS27 cells assessed as growth inhibition after 24 hrs by MTT assay; assay type: functional; settings: HS27, 24 h
[33] = target: T13, Tyrosine-protein kinase SYK; assay: inhibition of SYK
[34] = target: T3, Proto-oncogene tyrosine-protein kinase ROS; assay: inhibition of ROS at 10 uM
[35] = target: T14, Dual specificity mitogen-activated protein kinase kinase 1; assay: inhibition of MEK1 at 10 uM
[36] = target: T6, Fibroblast growth factor receptor 3; assay: inhibition of FGFR3
[37] = target: T2, BDNF/NT-3 growth factors receptor; assay: inhibition of TRKB
[38] = inhibition of PKA at 10 uM
[39] = target: T15, Serine/threonine-protein kinase PLK1; assay: inhibition of PLK1
[40] = inhibition of PKA
[41] = target: RAF proto-oncogene serine/threonine-protein kinase (Homo sapiens, UniProt P04049); assay: inhibition of RAF1 assessed as [33P]gamma-ATP incorporation into substrate at 10 uM after 40 mins by scintillation counting
[42] = target: Receptor-type tyrosine-protein kinase FLT3 (Homo sapiens) (UniProt P36888); settings: 10 uM
[43] = target: Cyclin-dependent kinase 2/cyclin E (Homo sapiens, UniProt P24941); assay: Inhibition of CDK2/cyclin E; assay type: protein-complex assay
[44] = target: T7, Vascular endothelial growth factor receptor 2; assay: inhibition of KDR
[45] = target: T12, Ribosomal protein S6 kinase beta-1; assay: inhibition of p70S6K at 10 uM
[46] = tested on: Serine/threonine-protein kinase B-raf (Homo sapiens), P15056 [V600E]; assay: Inhibition of b-Raf V599E mutant at 10 uM
[47] = target: T5, Mitogen-activated protein kinase 8; assay: inhibition of JNK1a1; settings: concentration not given here
[48] = target: T1, Hepatocyte growth factor receptor; assay: Inhibition of c-MET

T15 sequence (P53350 whole entry): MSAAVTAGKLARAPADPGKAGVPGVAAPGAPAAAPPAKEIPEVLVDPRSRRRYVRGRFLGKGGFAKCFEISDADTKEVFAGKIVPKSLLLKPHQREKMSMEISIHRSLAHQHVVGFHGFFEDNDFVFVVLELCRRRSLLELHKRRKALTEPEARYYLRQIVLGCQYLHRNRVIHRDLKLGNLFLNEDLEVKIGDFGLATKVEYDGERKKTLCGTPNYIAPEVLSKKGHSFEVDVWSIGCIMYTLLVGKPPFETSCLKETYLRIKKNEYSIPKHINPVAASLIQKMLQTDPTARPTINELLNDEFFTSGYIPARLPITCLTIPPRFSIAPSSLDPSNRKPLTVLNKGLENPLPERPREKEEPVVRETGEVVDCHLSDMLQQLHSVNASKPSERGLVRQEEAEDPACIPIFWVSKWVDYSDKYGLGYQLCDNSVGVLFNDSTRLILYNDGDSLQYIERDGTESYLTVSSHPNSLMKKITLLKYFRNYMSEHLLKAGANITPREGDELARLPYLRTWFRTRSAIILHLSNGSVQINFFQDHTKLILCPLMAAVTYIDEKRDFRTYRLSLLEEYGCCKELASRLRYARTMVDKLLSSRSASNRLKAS
T10 sequence (P12931 2-536 limits assumed): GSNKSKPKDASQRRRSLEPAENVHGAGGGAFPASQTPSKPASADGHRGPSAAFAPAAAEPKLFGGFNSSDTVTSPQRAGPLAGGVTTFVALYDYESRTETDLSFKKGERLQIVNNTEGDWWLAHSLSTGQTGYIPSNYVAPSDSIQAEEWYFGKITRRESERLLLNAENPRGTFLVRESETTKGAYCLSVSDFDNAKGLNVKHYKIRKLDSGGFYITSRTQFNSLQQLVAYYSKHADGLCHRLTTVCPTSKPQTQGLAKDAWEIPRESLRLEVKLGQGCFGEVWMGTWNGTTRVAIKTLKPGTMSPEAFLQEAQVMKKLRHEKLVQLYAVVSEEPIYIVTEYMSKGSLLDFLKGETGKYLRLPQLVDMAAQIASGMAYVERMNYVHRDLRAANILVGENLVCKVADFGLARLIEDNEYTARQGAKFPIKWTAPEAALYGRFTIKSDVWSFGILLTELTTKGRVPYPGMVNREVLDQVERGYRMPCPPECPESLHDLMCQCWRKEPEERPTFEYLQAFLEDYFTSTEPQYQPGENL
T5 sequence (P45983 whole entry): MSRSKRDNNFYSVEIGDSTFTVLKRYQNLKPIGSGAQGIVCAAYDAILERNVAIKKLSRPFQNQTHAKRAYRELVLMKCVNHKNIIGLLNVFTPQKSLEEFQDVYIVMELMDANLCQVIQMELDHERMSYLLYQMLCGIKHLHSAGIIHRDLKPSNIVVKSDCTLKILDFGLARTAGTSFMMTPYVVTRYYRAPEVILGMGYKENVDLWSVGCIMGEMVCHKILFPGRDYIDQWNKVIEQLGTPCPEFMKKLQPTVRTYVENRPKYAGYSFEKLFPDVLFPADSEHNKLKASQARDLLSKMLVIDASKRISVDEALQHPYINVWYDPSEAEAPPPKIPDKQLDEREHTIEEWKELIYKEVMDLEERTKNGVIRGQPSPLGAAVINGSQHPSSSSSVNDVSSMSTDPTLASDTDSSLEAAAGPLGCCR
T8 sequence (Q04912 25-304 limits assumed): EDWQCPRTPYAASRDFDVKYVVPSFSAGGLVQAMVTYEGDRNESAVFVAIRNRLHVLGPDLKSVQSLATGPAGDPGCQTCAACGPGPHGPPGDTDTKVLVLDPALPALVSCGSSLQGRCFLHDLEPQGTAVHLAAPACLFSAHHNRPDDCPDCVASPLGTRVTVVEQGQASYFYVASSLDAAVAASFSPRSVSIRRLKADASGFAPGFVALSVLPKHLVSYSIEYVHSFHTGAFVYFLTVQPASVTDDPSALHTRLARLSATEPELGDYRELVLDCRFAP
T8 sequence (Q04912 310-1400 limits assumed): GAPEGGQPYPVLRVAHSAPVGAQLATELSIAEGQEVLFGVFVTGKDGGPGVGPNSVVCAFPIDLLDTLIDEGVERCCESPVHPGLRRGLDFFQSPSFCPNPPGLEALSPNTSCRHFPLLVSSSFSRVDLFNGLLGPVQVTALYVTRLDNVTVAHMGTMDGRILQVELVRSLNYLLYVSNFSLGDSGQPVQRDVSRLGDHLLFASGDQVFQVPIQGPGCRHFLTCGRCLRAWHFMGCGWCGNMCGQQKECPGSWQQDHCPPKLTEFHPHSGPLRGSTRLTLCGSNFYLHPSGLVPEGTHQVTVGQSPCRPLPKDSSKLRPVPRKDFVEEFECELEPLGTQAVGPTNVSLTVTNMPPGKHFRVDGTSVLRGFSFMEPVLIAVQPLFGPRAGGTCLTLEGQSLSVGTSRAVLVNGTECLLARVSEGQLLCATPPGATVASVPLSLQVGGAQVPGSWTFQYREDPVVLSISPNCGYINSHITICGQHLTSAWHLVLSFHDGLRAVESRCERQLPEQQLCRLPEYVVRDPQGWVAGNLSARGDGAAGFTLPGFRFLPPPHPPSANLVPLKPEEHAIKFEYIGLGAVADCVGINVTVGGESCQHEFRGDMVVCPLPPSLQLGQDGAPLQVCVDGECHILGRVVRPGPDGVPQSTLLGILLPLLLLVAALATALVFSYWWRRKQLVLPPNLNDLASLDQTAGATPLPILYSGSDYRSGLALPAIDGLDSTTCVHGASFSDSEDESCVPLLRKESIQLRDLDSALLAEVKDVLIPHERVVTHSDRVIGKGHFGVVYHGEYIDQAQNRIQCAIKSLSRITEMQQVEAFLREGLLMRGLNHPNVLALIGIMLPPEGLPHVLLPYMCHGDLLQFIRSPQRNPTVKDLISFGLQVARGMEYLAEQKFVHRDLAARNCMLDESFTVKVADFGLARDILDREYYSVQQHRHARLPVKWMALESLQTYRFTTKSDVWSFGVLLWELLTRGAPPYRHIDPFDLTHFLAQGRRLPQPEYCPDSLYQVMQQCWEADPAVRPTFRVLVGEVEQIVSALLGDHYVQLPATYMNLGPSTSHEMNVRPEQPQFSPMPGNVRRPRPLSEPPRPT
T14 sequence (Q02750 whole entry): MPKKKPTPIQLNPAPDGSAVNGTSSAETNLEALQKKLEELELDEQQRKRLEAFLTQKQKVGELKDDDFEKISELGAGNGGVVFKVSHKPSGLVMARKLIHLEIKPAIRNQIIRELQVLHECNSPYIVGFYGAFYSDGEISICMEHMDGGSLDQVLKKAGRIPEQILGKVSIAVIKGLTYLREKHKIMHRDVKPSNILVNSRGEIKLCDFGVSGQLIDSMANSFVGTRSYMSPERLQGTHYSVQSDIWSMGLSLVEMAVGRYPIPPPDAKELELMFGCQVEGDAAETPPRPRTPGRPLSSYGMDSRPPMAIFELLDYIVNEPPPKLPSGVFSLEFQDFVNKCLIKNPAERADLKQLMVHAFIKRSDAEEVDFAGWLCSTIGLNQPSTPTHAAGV
T9 sequence (P28482 whole entry): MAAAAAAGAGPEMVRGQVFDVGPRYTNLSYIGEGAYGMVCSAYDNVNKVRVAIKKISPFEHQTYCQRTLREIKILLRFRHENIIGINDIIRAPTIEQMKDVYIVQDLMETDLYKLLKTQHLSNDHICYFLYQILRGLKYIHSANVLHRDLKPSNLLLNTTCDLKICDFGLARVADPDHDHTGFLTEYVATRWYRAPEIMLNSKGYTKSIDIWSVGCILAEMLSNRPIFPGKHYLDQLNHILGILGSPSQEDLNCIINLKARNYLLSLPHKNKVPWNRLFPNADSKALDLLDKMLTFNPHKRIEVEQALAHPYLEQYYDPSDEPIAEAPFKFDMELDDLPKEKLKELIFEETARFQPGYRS
T7 sequence (P35968 whole entry): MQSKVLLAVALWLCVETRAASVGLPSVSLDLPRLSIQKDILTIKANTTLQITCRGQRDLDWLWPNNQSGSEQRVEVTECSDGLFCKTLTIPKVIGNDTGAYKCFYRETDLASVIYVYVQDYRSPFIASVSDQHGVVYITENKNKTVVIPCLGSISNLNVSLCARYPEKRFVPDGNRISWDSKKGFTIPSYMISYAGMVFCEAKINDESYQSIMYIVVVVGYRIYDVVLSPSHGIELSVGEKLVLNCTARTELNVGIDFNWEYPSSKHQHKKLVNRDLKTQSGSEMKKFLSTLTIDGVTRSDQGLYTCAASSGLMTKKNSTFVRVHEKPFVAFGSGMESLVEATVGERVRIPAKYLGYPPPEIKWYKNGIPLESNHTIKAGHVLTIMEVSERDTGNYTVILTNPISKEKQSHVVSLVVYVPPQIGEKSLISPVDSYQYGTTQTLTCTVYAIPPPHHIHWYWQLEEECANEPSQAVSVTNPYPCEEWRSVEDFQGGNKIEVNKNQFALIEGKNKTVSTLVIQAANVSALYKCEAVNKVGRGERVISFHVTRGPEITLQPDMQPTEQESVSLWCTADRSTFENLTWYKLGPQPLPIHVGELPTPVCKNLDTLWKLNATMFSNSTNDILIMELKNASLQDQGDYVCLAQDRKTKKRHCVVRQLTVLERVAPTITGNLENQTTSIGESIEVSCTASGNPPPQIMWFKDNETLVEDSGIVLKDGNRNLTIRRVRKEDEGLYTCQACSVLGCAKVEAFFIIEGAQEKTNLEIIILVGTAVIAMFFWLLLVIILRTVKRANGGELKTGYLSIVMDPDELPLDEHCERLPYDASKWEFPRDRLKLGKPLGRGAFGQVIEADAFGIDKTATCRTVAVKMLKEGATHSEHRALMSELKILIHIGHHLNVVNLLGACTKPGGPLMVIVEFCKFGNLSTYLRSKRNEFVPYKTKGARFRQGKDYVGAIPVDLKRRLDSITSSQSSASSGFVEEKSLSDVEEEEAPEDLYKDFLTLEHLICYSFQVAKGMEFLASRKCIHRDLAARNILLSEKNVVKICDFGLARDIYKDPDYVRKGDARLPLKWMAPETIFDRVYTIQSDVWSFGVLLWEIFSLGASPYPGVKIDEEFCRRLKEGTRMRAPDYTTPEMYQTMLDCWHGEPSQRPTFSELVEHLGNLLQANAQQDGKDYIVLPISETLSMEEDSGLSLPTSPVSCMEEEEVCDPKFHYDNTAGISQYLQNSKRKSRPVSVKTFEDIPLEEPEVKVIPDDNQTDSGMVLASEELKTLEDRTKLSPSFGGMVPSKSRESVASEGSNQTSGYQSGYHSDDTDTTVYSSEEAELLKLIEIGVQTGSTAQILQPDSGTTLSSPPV

inhibition [1]: 13% | inhibition [2]: 6.6% | IC50 [3]: < 1 nM | IC50 [4]: < 1 nM | inhibition [5]: 0% | inhibition [6]: 0% | IC50 [7]: 2.73 nM | IC50 [8]: 1590 nM | inhibition [9]: 0.7% | inhibition [10]: 0.1% | inhibition [11]: 0% | inhibition [12]: 0% | IC50 [14]: 3.2 nM | IC50 [15]: 277 nM | inhibition [16]: 1.5% | inhibition [17]: 0% | inhibition [18]: 16% | IC50 [19]: > 20000 nM | IC50 [20]: < 1 nM | inhibition [21]: 3.7% | inhibition [22]: 1.4% | IC50 (Aurora kinase A): < 1 nM | inhibition [23]: 0% | IC50 [24]: 18.2 nM | inhibition [25]: 13% | inhibition [26]: 1.2% | inhibition [27]: 0% | inhibition [28]: 7.7% | inhibition [29]: 0% | inhibition [30]: 6.3% | IC50 [31]: 4.79 nM | IC50 [32]: 11400 nM | IC50 [33]: < 1 nM | inhibition [34]: 0% | inhibition [35]: 0% | IC50 [36]: 21.5 nM | IC50 [37]: < 1 nM | inhibition [38]: 0% | IC50 [39]: 167 nM | IC50 [40]: < 1 nM | inhibition [41]: 100% | inhibition [42]: 13% | IC50 [43]: 2.13 nM | IC50 [44]: 9.42 nM | inhibition [45]: 0% | inhibition [46]: 97% | inhibition [47]: 7.1% | IC50 [48]: 193 nM
Structure (SMILES): COc1ccc(Cn2ncc(NC(=O)c3cc(NC(=O)Nc4ccc(Cl)c(C(F)(F)F)c4)ccc3C)c2N)cc1
GI50 [13]: 270 nM | GI50 (HS27): > 30000 nM
